Measured values from publication PMC5860981 (Journal of immunology (Baltimore, Md. : 1950), 2018).

Legend:
Format in all cases: cell-based, human
neutrophils = test: PMA-induced NET formation in neutrophils; settings: 100 μM, neutrophils stimulated with 25 nM PMA 3 h
NETs = test: Detection of LL-37 in NETs by immunofluorescence microscopy; settings: 100 μM, PMA-induced NETs, antibody specific for native LL-37
In short: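 Human neutrophils, hypotonically lysed to remove RBCs, seeded at 1 × 10^5 cells on 1% BSA-treated coverslips, 30 min at 37 °C, 5% CO2. Where indicated, 100 μM PAD inhibitor. NETs induced with 25 nM PMA, 3 h. Fixed in 3.7% paraformaldehyde; mouse anti-LL-37 (1:50, 1 h RT), Alexa-Fluor-647 anti-mouse (1:1000, 45 min), Hoechst 1 μg/mL; imaged at 20×.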

pDCs = test: pDC stimulation with NETs

SMILES: NC(=O)[C@H](CCCN=C(N)CCl)NC(=O)c1ccccc1 [Cl-A, Cl-amidine]
- NET formation and levels of citrullination (neutrophils): reduced both the levels of citrullination (Figure S3) and NET formation
- LL-37 fluorescence spots relative to amount of NETs, versus no inhibitor (NETs): 3 times
- IL-6 in conditioned medium from pDCs treated with NETs generated in the presence of inhibitor (pDCs; 100 μM inhibitor, ELISA): substantial amount of IL-6
- MxA expression in pDCs exposed to NETs pre-treated with inhibitor (pDCs; NETs from neutrophils given 100 μM inhibitor before PMA, real-time PCR): upregulated markedly
